The source made the active and inactive calls. The rule behind the calls is not given here.
Assays:
[1] = molecular target: Vascular endothelial growth factor receptor 2 (Homo sapiens) (UniProt P35968); assay: Inhibition of His-tagged human recombinant VEGFR2 (789 to 1356 residues) expressed in insect cells at 200 nM by Z'-lyte assay; conditions: Insect cell
[2] = molecular target: Platelet-derived growth factor receptor alpha (Homo sapiens) (UniProt P16234); assay: Inhibition of GST-tagged human recombinant PDGFR-alpha (550 to 1089 residues) expressed in baculovirus expression system at 200 nM by Z'-lyte assay
[3] = molecular target: Tyrosine-protein kinase BTK (Homo sapiens) (UniProt Q06187); assay: Inhibition of His-tagged human recombinant BTK expressed in insect cells at 200 nM by Z'-lyte assay; conditions: Insect cell
[4] = molecular target: Epidermal growth factor receptor (Homo sapiens, UniProt P00533, C797S/L858R); assay: Inhibition of EGFR L858R/C797S mutant (unknown origin) using TK-substrate preincubated with enzyme for 30 mins followed by substrate and ATP addition for 20 mins by HTRF assay
Epidermal growth factor receptor (Homo sapiens, UniProt P00533, C797S/L858R), sequence (P00533 25-1210 C797S/L858R limits assumed): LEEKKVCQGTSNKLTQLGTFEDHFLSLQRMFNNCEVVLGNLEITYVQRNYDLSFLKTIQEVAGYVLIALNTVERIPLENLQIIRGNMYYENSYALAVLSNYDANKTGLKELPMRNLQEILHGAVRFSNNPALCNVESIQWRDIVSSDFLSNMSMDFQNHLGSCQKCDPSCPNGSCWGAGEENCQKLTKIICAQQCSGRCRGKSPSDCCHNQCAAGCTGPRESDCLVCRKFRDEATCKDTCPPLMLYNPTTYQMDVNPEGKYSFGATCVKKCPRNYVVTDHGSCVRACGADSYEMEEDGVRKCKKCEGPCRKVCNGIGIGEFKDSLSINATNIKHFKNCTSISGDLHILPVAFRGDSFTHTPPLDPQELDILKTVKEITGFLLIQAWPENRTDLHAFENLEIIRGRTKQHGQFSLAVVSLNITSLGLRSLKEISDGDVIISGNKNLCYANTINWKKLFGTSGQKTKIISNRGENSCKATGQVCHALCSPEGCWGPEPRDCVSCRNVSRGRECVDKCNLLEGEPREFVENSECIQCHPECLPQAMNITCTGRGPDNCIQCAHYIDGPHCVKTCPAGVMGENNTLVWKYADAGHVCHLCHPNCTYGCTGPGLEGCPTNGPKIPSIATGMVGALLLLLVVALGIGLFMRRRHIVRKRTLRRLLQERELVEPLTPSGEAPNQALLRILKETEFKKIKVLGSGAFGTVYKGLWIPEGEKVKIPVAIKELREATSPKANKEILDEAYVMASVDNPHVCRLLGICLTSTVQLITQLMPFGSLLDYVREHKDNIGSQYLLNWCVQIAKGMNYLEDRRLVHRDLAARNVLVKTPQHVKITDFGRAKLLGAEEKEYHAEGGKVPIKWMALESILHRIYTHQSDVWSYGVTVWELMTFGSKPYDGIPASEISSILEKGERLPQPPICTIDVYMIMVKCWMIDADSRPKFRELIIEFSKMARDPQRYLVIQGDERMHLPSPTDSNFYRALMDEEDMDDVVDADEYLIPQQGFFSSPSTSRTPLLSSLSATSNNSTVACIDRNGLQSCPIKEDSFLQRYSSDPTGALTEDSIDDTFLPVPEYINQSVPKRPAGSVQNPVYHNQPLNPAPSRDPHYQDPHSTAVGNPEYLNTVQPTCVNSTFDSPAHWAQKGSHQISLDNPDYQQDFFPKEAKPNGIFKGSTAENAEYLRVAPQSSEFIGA

[5] = Intrinsic clearance in mouse liver microsomes at 1 uM in presence of NADP measured per mg protein by LC-MS/MS analysis; format: ADME, Microsome; conditions: read-out: CLH
Insect cell = assay: Inhibition of GST-tagged human recombinant VEGFR3 (800 to 1297 residues) Q890H/V1128L/H1146R mutant expressed in insect cells at 200 nM by Z'-lyte assay
[6] = molecular target: Tyrosine-protein kinase Fyn (Homo sapiens) (UniProt P06241); assay: Inhibition of His-tagged human recombinant FYN expressed in insect cells at 200 nM by Z'-lyte assay; conditions: Insect cell
[7] = molecular target: Epidermal growth factor receptor (Homo sapiens, UniProt P00533); assay: Inhibition of wild type EGFR (unknown origin) using TK-substrate preincubated with enzyme for 30 mins followed by substrate and ATP addition for 25 mins by HTRF assay
Epidermal growth factor receptor (Homo sapiens, UniProt P00533), sequence (P00533 whole entry): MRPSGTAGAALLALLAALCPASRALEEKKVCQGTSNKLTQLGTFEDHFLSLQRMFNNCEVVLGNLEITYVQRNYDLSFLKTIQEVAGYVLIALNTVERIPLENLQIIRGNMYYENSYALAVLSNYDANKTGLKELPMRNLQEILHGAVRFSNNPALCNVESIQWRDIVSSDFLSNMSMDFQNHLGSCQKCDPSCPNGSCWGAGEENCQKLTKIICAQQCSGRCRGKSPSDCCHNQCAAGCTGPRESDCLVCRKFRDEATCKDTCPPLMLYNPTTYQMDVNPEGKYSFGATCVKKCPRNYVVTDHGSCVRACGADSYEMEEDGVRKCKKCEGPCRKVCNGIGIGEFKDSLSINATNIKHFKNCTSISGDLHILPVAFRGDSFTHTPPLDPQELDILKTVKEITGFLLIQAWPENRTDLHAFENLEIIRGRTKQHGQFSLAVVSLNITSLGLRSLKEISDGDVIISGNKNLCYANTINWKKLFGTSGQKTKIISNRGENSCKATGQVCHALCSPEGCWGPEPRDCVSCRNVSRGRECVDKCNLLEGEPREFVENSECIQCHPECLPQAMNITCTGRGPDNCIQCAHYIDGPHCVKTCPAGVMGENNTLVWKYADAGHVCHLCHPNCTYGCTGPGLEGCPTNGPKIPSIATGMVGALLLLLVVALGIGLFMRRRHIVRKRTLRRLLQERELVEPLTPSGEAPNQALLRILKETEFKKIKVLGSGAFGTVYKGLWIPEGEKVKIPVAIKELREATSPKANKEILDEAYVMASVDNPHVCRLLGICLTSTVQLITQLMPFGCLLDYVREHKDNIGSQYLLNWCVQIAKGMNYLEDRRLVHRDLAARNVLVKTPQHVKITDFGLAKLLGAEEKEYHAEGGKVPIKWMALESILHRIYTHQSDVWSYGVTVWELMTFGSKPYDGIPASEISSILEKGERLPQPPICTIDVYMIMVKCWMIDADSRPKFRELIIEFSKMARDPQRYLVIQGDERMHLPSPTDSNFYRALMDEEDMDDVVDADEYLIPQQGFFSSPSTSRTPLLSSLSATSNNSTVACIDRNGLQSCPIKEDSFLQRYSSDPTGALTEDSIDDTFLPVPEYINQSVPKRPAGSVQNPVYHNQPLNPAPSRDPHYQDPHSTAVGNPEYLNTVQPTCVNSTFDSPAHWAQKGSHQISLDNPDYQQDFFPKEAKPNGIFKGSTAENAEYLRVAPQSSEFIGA

[8] = molecular target: Tyrosine-protein kinase Fes/Fps (Homo sapiens) (UniProt P07332); assay: Inhibition of His-tagged human recombinant FES expressed in baculovirus expression system at 200 nM by Z'-lyte assay
BaF3 [9] = assay: Cytotoxicity against mouse BaF3 cells expressing EGFR L858R/C797S mutant assessed as reduction in cell viability incubated for 96 hrs by CellTiter-Glo assay; format: functional, cell-based; conditions: BaF3, 96 h
[10] = tested on: Epidermal growth factor receptor (Homo sapiens), P00533 [L858R,T790M]; assay: Inhibition of EGFR L858R/T790M mutant (unknown origin) using TK-substrate preincubated with enzyme for 30 mins followed by substrate and ATP addition for 20 mins by HTRF assay; conditions: time 50.0 min
[11] = molecular target: Platelet-derived growth factor receptor beta (Homo sapiens) (UniProt P09619); assay: Inhibition of His-tagged human recombinant PDGFR-beta (558 to 1106 residues) expressed in baculovirus expression system at 200 nM by Z'-lyte assay
A-431 = assay: Cytotoxicity against human A-431 cells expressing wild type EGFR assessed as reduction in cell viability incubated for 96 hrs by CellTiter-Glo assay; format: functional, cell-based; conditions: A-431, 96 h
[12] = molecular target: Epidermal growth factor receptor (Homo sapiens, UniProt P00533, C797S/L858R/T790M); assay: Inhibition of EGFR L858R/T790M/C797S mutant (unknown origin) using TK-substrate preincubated with enzyme for 30 mins followed by substrate and ATP addition for 10 mins by HTRF assay
Epidermal growth factor receptor (Homo sapiens, UniProt P00533, C797S/L858R/T790M), sequence (P00533 25-1210 T790M/C797S/L858R limits assumed): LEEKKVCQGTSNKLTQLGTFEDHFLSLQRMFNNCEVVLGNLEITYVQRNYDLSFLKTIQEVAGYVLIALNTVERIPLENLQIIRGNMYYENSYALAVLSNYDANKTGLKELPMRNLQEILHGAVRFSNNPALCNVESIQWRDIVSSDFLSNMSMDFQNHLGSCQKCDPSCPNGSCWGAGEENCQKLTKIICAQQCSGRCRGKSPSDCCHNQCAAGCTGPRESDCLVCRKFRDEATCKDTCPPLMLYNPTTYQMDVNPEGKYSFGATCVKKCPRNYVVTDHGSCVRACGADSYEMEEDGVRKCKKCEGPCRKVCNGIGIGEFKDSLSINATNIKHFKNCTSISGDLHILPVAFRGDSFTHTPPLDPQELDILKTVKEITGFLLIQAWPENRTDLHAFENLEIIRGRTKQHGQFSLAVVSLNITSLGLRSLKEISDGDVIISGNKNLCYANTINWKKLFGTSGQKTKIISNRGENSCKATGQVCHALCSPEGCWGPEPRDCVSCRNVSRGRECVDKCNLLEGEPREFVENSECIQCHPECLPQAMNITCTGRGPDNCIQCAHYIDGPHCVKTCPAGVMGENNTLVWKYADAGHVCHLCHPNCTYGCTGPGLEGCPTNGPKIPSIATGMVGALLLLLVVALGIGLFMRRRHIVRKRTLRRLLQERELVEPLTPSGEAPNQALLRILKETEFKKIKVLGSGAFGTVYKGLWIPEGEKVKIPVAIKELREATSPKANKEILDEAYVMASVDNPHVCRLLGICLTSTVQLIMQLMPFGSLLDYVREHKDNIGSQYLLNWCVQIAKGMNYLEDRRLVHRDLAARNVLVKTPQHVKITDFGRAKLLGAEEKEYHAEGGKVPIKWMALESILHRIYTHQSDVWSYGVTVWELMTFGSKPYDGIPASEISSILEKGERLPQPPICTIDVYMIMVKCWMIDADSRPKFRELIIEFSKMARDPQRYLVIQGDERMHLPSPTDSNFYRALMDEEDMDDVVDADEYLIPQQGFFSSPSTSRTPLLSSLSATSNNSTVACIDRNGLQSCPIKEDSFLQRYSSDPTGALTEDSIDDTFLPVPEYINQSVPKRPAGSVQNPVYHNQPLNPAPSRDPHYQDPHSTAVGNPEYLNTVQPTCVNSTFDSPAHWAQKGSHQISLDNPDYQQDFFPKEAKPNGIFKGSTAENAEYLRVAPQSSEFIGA

[13] = molecular target: Fibroblast growth factor receptor 2 (Homo sapiens) (UniProt P21802); assay: Inhibition of His-tagged human recombinant FGFR2 (403 to 822 residues) expressed in baculovirus expression system at 200 nM by Z'-lyte assay
[14] = molecular target: Tyrosine-protein kinase TXK (Homo sapiens) (UniProt P42681); assay: Inhibition of GST-tagged human recombinant TXK (260 to 527 residues) expressed in baculovirus expression system at 200 nM by Z'-lyte assay
BaF3 [15] = assay: Cytotoxicity against mouse BaF3 cells expressing EGFR L858R/T790M/C797S mutant assessed as reduction in cell viability incubated for 96 hrs by CellTiter-Glo assay; format: functional, cell-based; conditions: BaF3, 96 h
[16] = molecular target: Epidermal growth factor receptor (Homo sapiens, UniProt P00533, L858R); assay: Inhibition of EGFR L858R mutant (unknown origin) using TK-substrate preincubated with enzyme for 30 mins followed by substrate and ATP addition for 15 mins by HTRF assay
Epidermal growth factor receptor (Homo sapiens, UniProt P00533, L858R), sequence (P00533 25-1210 L858R limits assumed): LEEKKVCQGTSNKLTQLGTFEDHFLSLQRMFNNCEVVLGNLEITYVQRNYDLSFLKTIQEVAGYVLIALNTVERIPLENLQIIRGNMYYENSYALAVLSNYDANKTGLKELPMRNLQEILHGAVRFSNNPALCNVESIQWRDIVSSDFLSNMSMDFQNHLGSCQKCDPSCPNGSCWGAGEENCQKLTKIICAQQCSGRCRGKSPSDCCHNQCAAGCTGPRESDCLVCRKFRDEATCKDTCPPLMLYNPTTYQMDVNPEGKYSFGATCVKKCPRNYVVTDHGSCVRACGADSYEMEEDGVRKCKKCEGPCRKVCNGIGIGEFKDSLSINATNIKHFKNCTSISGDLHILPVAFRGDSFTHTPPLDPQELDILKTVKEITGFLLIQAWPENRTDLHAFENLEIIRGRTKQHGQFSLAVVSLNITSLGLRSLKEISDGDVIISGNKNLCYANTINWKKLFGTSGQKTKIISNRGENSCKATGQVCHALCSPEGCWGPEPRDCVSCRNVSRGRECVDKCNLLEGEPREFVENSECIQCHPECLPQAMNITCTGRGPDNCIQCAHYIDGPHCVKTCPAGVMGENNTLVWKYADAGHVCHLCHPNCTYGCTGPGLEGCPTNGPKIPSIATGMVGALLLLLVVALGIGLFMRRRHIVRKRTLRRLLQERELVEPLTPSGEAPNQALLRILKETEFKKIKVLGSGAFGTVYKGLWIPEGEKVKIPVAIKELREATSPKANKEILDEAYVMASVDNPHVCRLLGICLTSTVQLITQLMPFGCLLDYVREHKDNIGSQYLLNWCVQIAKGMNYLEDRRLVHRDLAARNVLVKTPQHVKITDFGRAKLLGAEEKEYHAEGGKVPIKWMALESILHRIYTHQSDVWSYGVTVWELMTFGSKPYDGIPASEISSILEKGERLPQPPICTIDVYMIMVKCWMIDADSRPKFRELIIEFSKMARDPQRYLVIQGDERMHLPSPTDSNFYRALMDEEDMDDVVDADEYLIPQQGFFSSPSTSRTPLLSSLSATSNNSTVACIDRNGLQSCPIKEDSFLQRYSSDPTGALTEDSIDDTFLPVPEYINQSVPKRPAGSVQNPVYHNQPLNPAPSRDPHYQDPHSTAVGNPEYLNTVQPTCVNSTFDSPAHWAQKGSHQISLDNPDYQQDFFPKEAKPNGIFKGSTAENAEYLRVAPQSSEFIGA

BaF3 [17] = assay: Cytotoxicity against mouse BaF3 cells expressing EGFR L858R mutant assessed as reduction in cell viability incubated for 96 hrs by CellTiter-Glo assay; format: functional, cell-based; conditions: BaF3, 96 h
Procedure, shortened: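 Cell viability measured by CellTiter-Glo (CTG) luminescence. A431 cells are EGFR wild-type dependent. Ba/F3 cells are made dependent on EGFR-L858R or EGFR-L858R/C797S. Readout is an EC50 for loss of viability.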

[18] = molecular target: Tyrosine-protein kinase Lyn (Homo sapiens) (UniProt P07948); assay: Inhibition of human LYN at 200 nM by Z'-lyte assay
[19] = molecular target: Tyrosine-protein kinase HCK (Homo sapiens) (UniProt P08631); assay: Inhibition of GST-tagged human recombinant HCK expressed in insect cells at 200 nM by Z'-lyte assay; conditions: Insect cell
[20] = molecular target: ALK tyrosine kinase receptor (Homo sapiens) (UniProt Q9UM73); assay: Inhibition of human ALK at 200 nM by Z'-lyte assay
[21] = molecular target: Tyrosine-protein kinase Lck (Homo sapiens) (UniProt P06239); assay: Inhibition of human LCK at 200 nM by Z'-lyte assay
[22] = molecular target: Tyrosine-protein kinase Blk (Homo sapiens) (UniProt P51451); assay: Inhibition of His-tagged human recombinant BLK expressed in insect cells at 200 nM by Z'-lyte assay; conditions: Insect cell
[23] = molecular target: Tyrosine-protein kinase ABL1 (Homo sapiens) (UniProt P00519); assay: Inhibition of His-tagged human recombinant ABL1 expressed in insect cells at 200 nM by Z'-lyte assay; conditions: Insect cell
[24] = molecular target: Inactive tyrosine-protein kinase PEAK1 (Homo sapiens) (UniProt Q9H792); assay: Inhibition of human PEAK1 at 200 nM by Z'-lyte assay

| Compound | IC50 [4] [nM] | IC50 [7] [nM] | EC50 (BaF3 [9]) [nM] | EC50 (A-431) [nM] | IC50 [12] [nM] | EC50 (BaF3 [17]) [nM] | also measured |
| --- | --- | --- | --- | --- | --- | --- | --- |
| COc1cc(N2CCC(N(C)C)CC2)ccc1Nc1ncc(C(=O)Oc2ccccc2)c(-c2c[nH]c3ccccc23)n1 | 0.02 | 0.008 | 7.1 | 1840 | 0.64 | – | inhibition [1]: > 40%; inhibition [2]: > 40%; inhibition [3]: Active; microsomal CLint at 1 µM [5]: 55 µL/min/mg; inhibition (Insect cell): > 40%; inhibition [6]: > 40%; inhibition [8]: > 40%; inhibition [10]: Active; inhibition [11]: > 40%; inhibition [13]: > 40%; inhibition [14]: > 40%; EC50 (BaF3 [15]): 470 nM |
| COc1cc(N2CCN(C)CC2)ccc1Nc1ncc(C(=O)Oc2ccccc2)c(-c2cn(C)c3ccccc23)n1 | 0.064 | 0.053 | 94 | 2610 | 8.8 | – | – |
| CCOC(=O)c1cnc(Nc2ccc(N3CCN(C)CC3)cc2OC)nc1-c1cn(C)c2ccccc12 | 17 | 5.2 | 1880 | – | – | 1900 | IC50 [16]: 0.68 nM |
| C=CC(=O)Nc1cc(Nc2ncc(C(=O)OC(C)C)c(-c3cn(C)c4ccccc34)n2)c(OC)cc1N(C)CCN(C)C [MOBOCERTINIB] | 25 | 0.025 | 2710 | 1680 | 364 | 1.1 | microsomal CLint at 1 µM [5]: 149 µL/min/mg; IC50 [16]: 0.01 nM |
| COc1cc(N2CCC(N)CC2)ccc1Nc1ncc(C(=O)OC(C)C)c(-c2cn(C)c3ccccc23)n1 | 0.56 | 0.35 | 354 | 4020 | 12 | – | – |
| COc1cc(N2CCC(N(C)C)CC2)ccc1Nc1ncc(C(=O)OC(C)C)c(-c2c[nH]c3ccccc23)n1 | 0.32 | 0.16 | 111 | 3890 | 15 | – | microsomal CLint at 1 µM [5]: 49 µL/min/mg; inhibition [18]: > 40%; inhibition [19]: > 40%; inhibition [20]: > 40%; inhibition [21]: > 40%; inhibition [22]: > 40%; inhibition [23]: > 40%; inhibition [24]: > 40% |
| COC(=O)c1cnc(Nc2ccc(N3CCN(C)CC3)cc2OC)nc1-c1cn(C)c2ccccc12 | 73 | 23 | 3750 | – | – | 3340 | IC50 [16]: 3.4 nM |
| C=CC(=O)Nc1cc(Nc2nccc(-c3cn(C)c4ccccc34)n2)c(OC)cc1N(C)CCN(C)C [OSIMERTINIB] | – | – | 2960 | […] | – | 6 | microsomal CLint at 1 µM [5]: 81 µL/min/mg |
| COc1cc(N2CCC(N(C)C)CC2)ccc1Nc1ncc(C(=O)OC(C)C)c(-c2cn(C(C)=O)c3ccccc23)n1 | 3 | 0.86 | 220 | 3920 | 78 | – | – |
| COc1cc(N2CCC(N3CCN(C)CC3)CC2)ccc1Nc1ncc(Cl)c(Nc2ccccc2P(C)(C)=O)n1 [BRIGATINIB] | – | – | 295 | 936 | – | – | – |
| COc1cc(N2CCN(C)CC2)ccc1Nc1nccc(-c2cn(C)c3ccccc23)n1 | 125 | 34 | 2060 | – | – | 3630 | IC50 [16]: 5.4 nM |
| COc1cc(N2CCN(C)CC2)ccc1Nc1ncc(C(=O)Oc2ccc(F)cc2)c(-c2cn(C)c3ccccc23)n1 | – | – | 227 | 1410 | – | – | – |
| COc1cc(N2CCC(N(C)C)CC2)ccc1Nc1ncc(C(=O)OC(C)C)c(-c2cn(C)c3ccccc23)n1 | 0.42 | 0.4 | 202 | 3670 | 19 | – | – |
| COc1cc(N2CCN(C)CC2)ccc1Nc1ncc(C(=O)OC(C)C)c(-c2cn(C)c3ccccc23)n1 | – | – | 615 | 7960 | – | 605 | – |
